# Experimental data taken from ChEMBL document CHEMBL1155270, “Modifications at the C-terminus to improve pyrrole-imidazole polyamide activity in cell culture” (J Med Chem, 2009).
# Active and inactive are the calls of the source. No cut-off for these calls is given here.
# Assays:
# LNCaP [1] = assay: Cytotoxicity against human LNCAP cells at 5 uM after 48 hrs by WST1 assay; type: functional, cell-based
# LNCaP [2] = assay: Cytotoxicity against human LNCAP cells after 48 hrs by WST1 assay; type: functional, cell-based
# How it was run: (§1)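 LNCaP cells were seeded at 10-15 × 10^2 per well and allowed to settle 48 h before polyamide was added as 2× media solutions (DMSO <0.1%). After 48 h exposure, media was replaced and cells recovered 24 h. WST-1 was added for 30 min and A450 read. Wells were corrected for media-only background and normalized to untreated controls.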
# LNCaP [3] = assay: Inhibition of dihydrotestosterone-induced prostate specific antigen expression in human LNCAP cells at 5 uM by quantitative RT-PCR analysis; type: functional
# How it was run: (§2)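 LNCaP cells were induced with 1 nM DHT and PSA mRNA measured by quantitative real-time RT-PCR. Oxime-linked polyamides were given at 5, 1 and 0.1 μM, and unconjugated controls at 5 μM, with DMSO ≤0.1%. Expression was normalized to untreated DHT-induced cells; uninduced and DMSO controls were included.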
# Nucleic Acid [4] = assay: Binding affinity to 5'-TTGCAGAACAGCAA-3' sequence of DNA assessed as change in melting temperature by spectrophotometry; type: nucleic-acid assay
# LNCaP [5] = assay: Cytotoxicity against human LNCAP cells assessed as cell viability at 0.01 to 30 uM after 48 hrs by WST1 assay; type: functional; how it was run: as §1
# Nucleic Acid [6] = assay: Binding affinity to 14mer DNA assessed as change in melting temperature by spectrophotometry; type: nucleic-acid assay
# How it was run: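 Thermal melting of 14-mer oligonucleotide duplexes (HRE or ARE sequence) with and without polyamide, read by UV spectrophotometry in 1 cm quartz cuvettes with a thermostatted holder. Buffer was 10 mM sodium cacodylate, 10 mM KCl, 10 mM MgCl2, 5 mM CaCl2, pH 7.0. ΔTm is taken relative to the free duplex.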
# LNCaP [7] = assay: Inhibition of dihydrotestosterone-induced prostate specific antigen expression in human LNCAP cells at 0.1 to 5 uM by quantitative RT-PCR analysis; type: functional, cell-based; how it was run: as §2
# U-251 [8] = assay: Inhibition of desferrioxamine-induced VEGF mRNA expression in human U251 cells at 0.02 to 0.2 uM by quantitative RT-PCR analysis; type: functional, cell-based
# How it was run: (§3)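 In U251 cells, induced VEGF mRNA was quantified by real-time RT-PCR after polyamide at 1, 0.2 and 0.02 μM, with DMSO ≤0.1%. Values were normalized to untreated induced cells; uninduced and DMSO-vehicle controls were run alongside.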
# LNCaP [9] = assay: Inhibition of desferrioxamine-induced VEGF mRNA expression in human LNCAP cells at 1 to 2 uM by quantitative RT-PCR analysis; type: functional, cell-based
# U-251 [10] = assay: Inhibition of desferrioxamine-induced VEGF mRNA expression in human U251 cells at 1 uM by quantitative RT-PCR analysis; type: functional; how it was run: as §3
# LNCaP [11] = assay: Inhibition of desferrioxamine-induced VEGF mRNA expression in human LNCAP cells at 10 uM by quantitative RT-PCR analysis; type: functional
# How it was run: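 DFO-induced VEGF mRNA was measured in LNCaP cells by quantitative real-time RT-PCR, following the LNCaP PSA protocol but with non-charcoal-stripped FBS. Polyamide doses were 10, 2 and 0.2 μM, with DMSO ≤0.1%. Levels were normalized to untreated induced cells; untreated uninduced and DMSO controls were included.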
# Nucleic Acid [12] = assay: Binding affinity to 5'-GTGCATACGTGGGC-3' sequence of DNA assessed as change in melting temperature by spectrophotometry; type: nucleic-acid assay
# LNCaP [13] = assay: Selectivity ratio of IC50 for human LNCAP cells to IC50 for inhibition of dihydrotestosterone-induced prostate specific antigen expression in human LNCAP cells; type: functional
# How it was run: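 Ratio of WST-1 growth-inhibition IC50 (48 h exposure, 24 h recovery, LNCaP) to PSA gene-regulation IC50. The gene-regulation IC50 came from Hill-fitted RT-PCR isotherms in 1 nM DHT-induced LNCaP cells, three independent experiments.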
# LNCaP [14] = assay: Inhibition of dihydrotestosterone-induced prostate specific antigen expression in human LNCAP cells at 1 uM by quantitative RT-PCR analysis; type: functional, cell-based; how it was run: as §2
# LNCaP [15] = assay: Inhibition of dihydrotestosterone-induced prostate specific antigen expression in human LNCAP cells by quantitative RT-PCR analysis; type: functional, cell-based
# How it was run: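 For gene-regulation IC50, DHT (1 nM)-induced LNCaP cells were dosed across 30–0.1 μM or 10–0.03 μM. PSA mRNA was quantified by real-time RT-PCR and normalized to induced untreated cells. Isotherms from three independent experiments were fitted with a modified Hill equation.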
# LNCaP [16] = assay: Cytotoxicity against human LNCAP cells at 0.02 to 50 uM after 48 hrs by WST1 assay; type: functional, cell-based; how it was run: as §1
# U-251 [17] = assay: Cytotoxicity against human U251 cells at 0.002 to 10 uM after 48 hrs by WST1 assay; type: functional, cell-based
# How it was run: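 U251 cells were plated at 10-15 × 10^2 per well. After 24 h, polyamide was added in 2× media, with a 10–0.002 μM range for the core-less oxime controls. Cells were treated 48 h, then given fresh media for 24 h recovery. WST-1 was read at 450 nm after 30 min, with background correction and normalization to untreated wells.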
# U-251 [18] = assay: Cytotoxicity against human U251 cells after 48 hrs by WST1 assay; settings: U-251, 48 h
# U-251 [19] = assay: Selectivity ratio of inhibition of desferrioxamine-induced VEGF mRNA expression in human LNCAP cells to inhibition of desferrioxamine-induced VEGF mRNA expression in human U251 cells; type: functional
# LNCaP [20] = assay: Inhibition of expression in human LNCAP cells at 5 uM by quantitative RT-PCR analysis
# LNCaP [21] = assay: Cytotoxicity against human LNCAP cells at 0.01 to 30 uM after 48 hrs by WST1 assay; type: functional, cell-based; how it was run: as §1
compound,measurement,setting,value
Cn1cc(NC(=O)c2cc(NC(=O)c3cc(NC(=O)c4nc(NC(=O)[C@H](N)CCNC(=O)c5cc(NC(=O)c6cc(NC(=O)c7cc(NC(=O)c8nccn8C)cn7C)cn6C)cn5C)cn4C)cn3C)cn2C)cc1C(=O)NCCCO/N=C\c1cccc(F)c1,Activity,LNCaP [1],Active
same,IC50,LNCaP [2],0.6 µM
same,inhibition,LNCaP [3],Active
same,ΔTm,Nucleic Acid [4],12.5 °C
Cn1cc(NC(=O)c2cc(NC(=O)c3nc(NC(=O)c4cc(NC(=O)[C@H](N)CCNC(=O)c5nc(NC(=O)c6cc(NC(=O)c7cc(NC(=O)c8nccn8C)cn7C)cn6C)cn5C)cn4C)cn3C)cn2C)cc1C(=O)NCCCO/N=C\c1cccc(F)c1,Activity,LNCaP [5],<50%
same,ΔTm,Nucleic Acid [6],4 °C
same,inhibition,LNCaP [7],Active
same,IC50,LNCaP [2],≥ 30 µM
Cn1cc(NC(=O)c2cc(NC(=O)c3cc(NC(=O)c4nc(NC(=O)[C@H](N)CCNC(=O)c5nc(NC(=O)c6cc(NC(=O)c7nc(NC(=O)c8nccn8C)cn7C)cn6C)cn5C)cn4C)cn3C)cn2C)cc1C(=O)NCCCO/N=C\c1ccc(F)cc1,inhibition,U-251 [8],Active
same,ΔTm,Nucleic Acid [6],0.8 °C
same,inhibition,LNCaP [9],Active
Cn1cc(NC(=O)c2cc(NC(=O)c3nc(NC(=O)c4cc(NC(=O)[C@H](N)CCNC(=O)c5nc(NC(=O)c6cc(NC(=O)c7cc(NC(=O)c8sccc8Cl)cn7C)cn6C)cn5C)cn4C)cn3C)cn2C)cc1C(=O)NCCCO/N=C\c1ccc(F)cc1,inhibition at 1 µM,U-251 [10],60%
same,inhibition,U-251 [8],Active
same,inhibition at 10 µM,LNCaP [11],80%
same,ΔTm,Nucleic Acid [12],10.5 °C
Cn1cc(NC(=O)c2cc(NC(=O)c3nc(NC(=O)c4cc(NC(=O)[C@H](N)CCNC(=O)c5nc(NC(=O)c6cc(NC(=O)c7cc(NC(=O)c8nccn8C)cn7C)cn6C)cn5C)cn4C)cn3C)cn2C)cc1C(=O)NCCCO/N=C\c1ccc(F)cc1,Activity,LNCaP [5],<50%
same,ΔTm,Nucleic Acid [6],3.4 °C
same,inhibition,LNCaP [7],Active
same,IC50,LNCaP [2],≥ 30 µM
Cn1cc(NC(=O)c2cc(NC(=O)c3cc(NC(=O)c4nc(NC(=O)[C@H](N)CCNC(=O)c5cc(NC(=O)c6cc(NC(=O)c7cc(NC(=O)c8nccn8C)cn7C)cn6C)cn5C)cn4C)cn3C)cn2C)cc1C(=O)NCCCO/N=C\c1ccc(F)cc1,Ratio IC50,LNCaP [13],0.7
same,Activity,LNCaP [1],Active
same,inhibition,LNCaP [14],Active
same,ΔTm,Nucleic Acid [6],13.1 °C
same,IC50,LNCaP [15],0.6 µM
same,IC50,LNCaP [2],0.4 µM
same,inhibition,LNCaP [3],Active
Cn1cc(NC(=O)c2cc(NC(=O)c3cc(NC(=O)c4nc(NC(=O)[C@H](N)CCNC(=O)c5nc(NC(=O)c6cc(NC(=O)c7nc(NC(=O)c8nccn8C)cn7C)cn6C)cn5C)cn4C)cn3C)cn2C)cc1C(=O)NCCCO/N=C\c1cccc(F)c1,inhibition,U-251 [8],Active
same,ΔTm,Nucleic Acid [6],0.9 °C
same,inhibition,LNCaP [9],Active
CC(=O)NCCCO/N=C\c1ccc(F)cc1,Activity,LNCaP [16],inactive
same,Activity,U-251 [17],inactive
same,IC50,U-251 [18],> 10 µM
same,IC50,LNCaP [2],> 50 µM
NCCCO/N=C\c1cccc(C(=O)O)c1,Activity,LNCaP [16],inactive
same,Activity,U-251 [17],inactive
same,IC50,U-251 [18],> 10 µM
same,IC50,LNCaP [2],> 50 µM
Cn1cc(NC(=O)c2cc(NC(=O)c3cc(NC(=O)c4nc(NC(=O)[C@H](N)CCNC(=O)c5cc(NC(=O)c6cc(NC(=O)c7cc(NC(=O)c8nccn8C)cn7C)cn6C)cn5C)cn4C)cn3C)cn2C)cc1C(=O)NCCCO/N=C\c1cccc(C(=O)O)c1,Ratio IC50,LNCaP [13],6.1
same,Activity,LNCaP [1],Active
same,inhibition,LNCaP [14],Active
same,IC50,LNCaP [15],0.3 µM
same,IC50,LNCaP [2],1.7 µM
same,inhibition,LNCaP [3],Active
same,ΔTm,Nucleic Acid [4],11.5 °C
Cn1cc(NC(=O)c2cc(NC(=O)c3cc(NC(=O)c4nc(NC(=O)[C@H](N)CCNC(=O)c5nc(NC(=O)c6cc(NC(=O)c7nc(NC(=O)c8nccn8C)cn7C)cn6C)cn5C)cn4C)cn3C)cn2C)cc1C(=O)NCCCO/N=C\c1cccc(C(=O)O)c1,inhibition,U-251 [8],Active
same,ΔTm,Nucleic Acid [6],0.8 °C
same,inhibition,LNCaP [9],Active
CC(=O)NCCCO/N=C\c1cccc(C(=O)O)c1,Activity,LNCaP [16],inactive
same,Activity,U-251 [17],inactive
same,IC50,U-251 [18],> 10 µM
same,IC50,LNCaP [2],> 50 µM
CN(CCCNC(=O)c1cccc(C(=O)O)c1)CCCNC(=O)c1cc(NC(=O)c2cc(NC(=O)c3cc(NC(=O)c4nc(NC(=O)[C@H](N)CCNC(=O)c5cc(NC(=O)c6cc(NC(=O)c7cc(NC(=O)c8nccn8C)cn7C)cn6C)cn5C)cn4C)cn3C)cn2C)cn1C,Activity,LNCaP [5],<50%
same,Ratio IC50,LNCaP [13],>=5
same,Ratio,U-251 [19],10
same,IC50,LNCaP [15],6 µM
same,inhibition,LNCaP [20],Active
same,IC50,LNCaP [2],> 30 µM
same,ΔTm,Nucleic Acid [4],14.2 °C
Cn1cc(NC(=O)c2cc(NC(=O)c3nc(NC(=O)c4cc(NC(=O)[C@H](N)CCNC(=O)c5nc(NC(=O)c6cc(NC(=O)c7cc(NC(=O)c8nccn8C)cn7C)cn6C)cn5C)cn4C)cn3C)cn2C)cc1C(=O)NCCCO/N=C\c1cccc(C(=O)O)c1,Activity,LNCaP [5],<50%
same,Activity,LNCaP [21],inactive
same,ΔTm,Nucleic Acid [6],2.6 °C
same,inhibition,LNCaP [7],Active
Cn1cc(NC(=O)c2cc(NC(=O)c3nc(NC(=O)c4cc(NC(=O)[C@H](N)CCNC(=O)c5nc(NC(=O)c6cc(NC(=O)c7cc(NC(=O)c8sccc8Cl)cn7C)cn6C)cn5C)cn4C)cn3C)cn2C)cc1C(=O)NCCCO/N=C\c1cccc(C(=O)O)c1,inhibition at 1 µM,U-251 [10],60%
same,inhibition,U-251 [8],Active
same,inhibition at 10 µM,LNCaP [11],80%
same,ΔTm,Nucleic Acid [12],11.4 °C
Cn1cc(NC(=O)c2cc(NC(=O)c3nc(NC(=O)c4cc(NC(=O)[C@H](N)CCNC(=O)c5nc(NC(=O)c6cc(NC(=O)c7cc(NC(=O)c8sccc8Cl)cn7C)cn6C)cn5C)cn4C)cn3C)cn2C)cc1C(=O)NCCCO/N=C\c1cccc(F)c1,inhibition at 1 µM,U-251 [10],60%
same,inhibition,U-251 [8],Active
same,inhibition at 10 µM,LNCaP [11],80%
same,ΔTm,Nucleic Acid [12],9.4 °C
NCCCO/N=C\c1ccc(F)cc1,Activity,LNCaP [16],inactive
same,Activity,U-251 [17],inactive
same,IC50,U-251 [18],> 10 µM
same,IC50,LNCaP [2],> 50 µM
